Screens as filed in PubChem.
DENV2 CPE rescue: DENV2-induced cell death inhibition | CPE inhibition, % at 9.99 µM | hit rate 1.7% among 350,000 | DENV2-infected cells, cytopathic effect rescue, plate reader; in the data active = CPE inhibition above about 20%, passing the limit was not always enough; inconclusive = no clear call, values can overlap the other calls; tested in BHK-21 cells;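 also: 0% = median of neutral control wells and 100% = median of positive control wells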
E-selectin induc: induces E-selectin expression in human endothelial cells; HUVEC E-selectin immunofluorescence imaging; normalized: neutral wells 0, TNF-alpha wells 100; activation, % at 7.58 µM; P16581; AID 686992; hit rate 0.37% among 260,000;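 active = mean E-selectin-positive cell signal at least 10% of the positive control, reached in at least 60% of replicates, without over 20% cell loss; inconclusive = no rule given, readout overlaps actives, possibly toxicity-flagged; inactive = the rest, including those meeting only one limit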
Target sequence (P16581 whole entry, looked up): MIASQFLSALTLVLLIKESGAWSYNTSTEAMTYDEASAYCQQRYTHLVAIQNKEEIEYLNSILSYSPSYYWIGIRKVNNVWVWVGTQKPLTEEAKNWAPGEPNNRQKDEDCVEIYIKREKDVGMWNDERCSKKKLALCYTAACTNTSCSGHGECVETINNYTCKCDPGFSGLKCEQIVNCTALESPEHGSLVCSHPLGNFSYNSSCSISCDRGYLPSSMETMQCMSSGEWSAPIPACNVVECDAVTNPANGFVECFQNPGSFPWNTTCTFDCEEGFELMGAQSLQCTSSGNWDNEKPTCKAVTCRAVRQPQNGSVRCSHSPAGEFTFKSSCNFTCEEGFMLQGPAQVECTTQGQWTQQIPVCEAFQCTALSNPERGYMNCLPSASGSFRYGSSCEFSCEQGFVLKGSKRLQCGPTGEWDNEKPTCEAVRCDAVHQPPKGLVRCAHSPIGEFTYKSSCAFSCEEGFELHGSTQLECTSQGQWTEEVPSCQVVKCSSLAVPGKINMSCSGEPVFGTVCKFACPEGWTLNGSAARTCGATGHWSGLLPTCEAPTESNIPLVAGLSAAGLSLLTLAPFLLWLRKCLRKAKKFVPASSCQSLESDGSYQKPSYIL
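Material: HUVEC primary endothelial cells; Amount: 3,000 cells per well; Dosing: single concentration; Medium: EGM-2 growth medium on 0.1% gelatin-coated wells; Read-out basis: percent E-selectin-positive cells; Signal: immunofluorescence imaging; Control set: TNF-alpha, DMSO.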
Statin myotox sup: suppressors of simvastatin-induced myotoxicity in C2C12 myotubes; rescue of ATP level, % at 7.49 µM; AID 602340; ATP luminescence, 48 h; scaled: DMSO 0, geranylgeraniol control 100; hit rate 0.78% among 330,000;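 active = mean ATP rescue above about 67%, or every replicate alone reaching that limit, limit read from the data, passing the limit was not always enough; inconclusive = no clear call, values can overlap the other calls; inactive = mean under the limit and some replicate under it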;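 also: myotubes were challenged with 10 µM simvastatin during compound exposure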
* = called active by the depositor; ? = inconclusive; . = not tested or not shown. Only some compounds are listed: those with a hit (about 2.2% of all), similar ones and a draw of the others.

SMILES	DENV2 CPE rescue	E-selectin induc	Statin myotox sup
O=C(C[C@H]1CC[C@H]2[C@@H](COC[C@H](O)CN2C(=O)Nc2cc(Cl)cc(Cl)c2)O1)N1CCCCC1	-9.1	0.3	-10.9
CC1CCN(c2nc3c(N)ncnc3n2[C@@H]2O[C@H](CO)[C@@H](O)[C@H]2O)CC1	-6.8	0.3	4.4
CCC(=O)Nc1ccc2c(c1)C(=O)N(C)C[C@H](OC)[C@H](C)CN(Cc1ccncc1)[C@H](C)CO2	2.1	0.1	2.4
C[C@@H]1CN([C@@H](C)CO)C(=O)c2cc(NC(=O)Nc3ccc(F)cc3)ccc2O[C@@H]1CN(C)C	5.4	-1.0	-0.2
COc1ccc(CN(C)C[C@H]2Oc3c(NC(=O)c4nc5ccccc5s4)cccc3C(=O)N([C@H](C)CO)C[C@@H]2C)cc1	24.0*	-0.3	14.3
Cn1cc(/C=C/C(=O)c2ccccc2)c2ccccc21	-5.8	0.6	6.7
NC(=O)CC(NC(=O)Cc1cccc2ccccc12)c1ccc(NCCc2ccccc2F)c([N+](=O)[O-])c1 (configuration not stated)	21.3*	.	16.2
CCCNC(=O)Nc1ccc2c(c1)C(=O)N(C)C[C@@H](OC)[C@@H](C)CN(Cc1ccccc1)[C@@H](C)CO2	.	0.3	-2.1
Cc1ccc(S(=O)(=O)NC(C)(C)CSc2nnc(Nc3ccccc3)s2)cc1	.	.	-3.9
COc1ccc(C)cc1NC(=O)C(NCC(O)c1ccccc1)c1ccccc1 (configuration not stated)	2.2	51.7*	-3.9
CCOC(=O)c1c(/N=C/C2C(=O)CCCC2=O)sc2c1CCCC2	4.4	.	.
C[C@H]1CN([C@@H](C)CO)C(=O)c2cccc(NS(=O)(=O)c3ccc(Cl)cc3)c2O[C@H]1CN(C)C(=O)Nc1ccccc1	39.5*	-0.6	-52.0
C[C@@H]1CN([C@H](C)CO)C(=O)c2cc(C#Cc3ccc(F)cc3)cnc2O[C@@H]1CN(C)C(=O)c1ccccc1F	45.0*	0.4	22.5
CO[C@H]1CN(C)C(=O)c2cc(NC(=O)Nc3ccccc3Cl)ccc2OC[C@@H](C)NC[C@@H]1C	30.8*	0.0	-38.0
O=C(NCC1CCCCC1)[C@@H]1[C@@H](CO)[C@@H]2Cn3c(ccc(-c4cccnc4)c3=O)[C@H]1N2	106.4*	0.1	.
COc1cccc(-c2ccc3n(c2=O)C[C@H]2[C@H](CO)[C@@H](C(=O)NCC4CC4)[C@@H]3N2S(C)(=O)=O)c1	-1.3	0.3	-6.0
CC(C)NC(=O)N(C)C[C@H]1Oc2c(NC(=O)Nc3ccccc3)cccc2C(=O)N([C@@H](C)CO)C[C@H]1C	14.4	0.2	6.0
O=C(Nc1ccccc1)N1C[C@@H]2[C@H](c3ccccc31)[C@@H](CO)N2C(=O)c1ccccn1	71.2*	0.0	22.2
Cc1ccc([C@H]2N[C@]3(CCCN(Cc4cccn4C)C3=O)[C@H]3C(=O)N(Cc4ccccc4)C(=O)[C@@H]23)cc1	-5.4	0.8	0.6
Cc1ccc(NC(=O)CSCC(=O)Nc2ccc(N3CCOCC3)c(Cl)c2)cc1	.	.	121.0*
Cc1ccc(S(=O)(=O)Nc2ccc3c(c2)C(=O)N([C@@H](C)CO)C[C@H](C)[C@H](CN(C)C(=O)Nc2ccc(C(F)(F)F)cc2)OCCCC[C@H](C)O3)cc1	-4.3	0.4	.
C[C@H]1CN([C@@H](C)CO)C(=O)c2cc(NS(=O)(=O)c3ccccc3)ccc2O[C@@H]1CN(C)Cc1ccc(Oc2ccccc2)cc1	-7.1	0.4	-39.3
O=C(Nc1ccc(F)cc1)N1CC(=O)N2[C@H](CO)[C@@H](c3ccc(C4=CCCC4)cc3)[C@H]2C1	-10.2	0.3	.
COc1ccc(S(=O)(=O)N(C)C[C@H]2Oc3ccc(NC(=O)Nc4ccc(F)cc4)cc3CC(=O)N([C@@H](C)CO)C[C@H]2C)cc1	23.3*	0.0	-4.0
COc1ccc2c3c([nH]c2c1)[C@@H](CO)N(CC1CC1)CC31CCN(C(=O)NC2CCCC2)CC1	-9.2	-0.2	.
SMILES	DENV2 CPE rescue	E-selectin induc	Statin myotox sup
N#C[C@H]1[C@H](c2ccccc2C2=CCCC2)[C@@H](CO)N1C(=O)C1CCOCC1	-5.7	0.1	.
CO[C@H]1CN(C)C(=O)c2ccc(NS(=O)(=O)c3ccccc3F)cc2OC[C@@H](C)NC[C@@H]1C	6.7	-0.1	-6.7
Cc1noc(C)c1NC(=O)N(C)C[C@@H]1Oc2c(NC(=O)Nc3ccccc3)cccc2C(=O)N([C@H](C)CO)C[C@@H]1C	.	-0.1	.
CN(C)CCCNc1oc(-c2ccc(Cl)cc2)nc1S(=O)(=O)c1ccccc1	38.5*	0.3	-17.6
O=C([C@H]1[C@H](CO)[C@H]2Cn3c(ccc(-c4ccccc4)c3=O)[C@@H]1N2CCC(F)(F)F)N1CCCCC1	9.1	0.0	10.4
COCC(=O)Nc1ccc2c(c1)[C@@H]1C[C@H](CC(=O)NCc3ccc4c(c3)OCO4)O[C@@H](CO)[C@@H]1O2	2.1	-0.1	5.3
C=CC(COC(C)=O)NS(=O)(=O)c1ccc(Br)cc1 (configuration not stated)	-3.0	.	.
C[C@H]1CN([C@@H](C)CO)C(=O)c2cc(NS(C)(=O)=O)ccc2O[C@H]1CN(C)C(=O)Nc1ccccc1	-2.5	-15.4	32.4
COc1ccc2oc(=O)cc(CN3CCN(Cc4ccc(OC)c(OC)c4OC)CC3)c2c1	5.2	0.3	122.9*
COc1ccc(N=C2S/C(=C\c3cc(C)n(C)c3C)C(=O)N2CC(C)C)cc1	.	.	156.2*
COc1ccc(/C=C(/NC(=O)c2ccc(OC)c(OC)c2)C(=O)NCCc2c[nH]c3ccccc23)cc1	20.2*	.	.
O=C1Nc2ccccc2SC1c1ccccc1 (configuration not stated)	25.0*	.	5.0
CNC(=O)C[C@@H]1CC[C@@H]2[C@H](COC[C@@H](O)CN2C(=O)Nc2ccc3c(c2)OCO3)O1	0.1	0.1	1.8
[N-]=[N+]=Nc1ccccc1C[C@@]1(C(=O)NCCN2CCOCC2)N=C(c2ccc(OCCCO)cc2)O[C@@H]1c1ccccc1	-2.1	.	.
O=C(C[C@H]1CC[C@@H](NC(=O)c2ccc(F)cc2)[C@@H](CO)O1)NCCc1ccncc1	-0.3	-0.4	-4.8
COc1ccccc1-c1ccc([C@@H]2[C@H](CO)N(C(C)=O)C23CN(C(C)=O)C3)cc1	28.1*	-0.3	.
CC(C)NC(=O)Nc1ccc2c(c1)CC(=O)N([C@@H](C)CO)C[C@H](C)[C@H](CN(C)Cc1ccc(Oc3ccccc3)cc1)O2	-17.3	16.2	22.8
C[C@@H]1CN([C@H](C)CO)C(=O)Cc2cc(NS(=O)(=O)c3ccccc3)ccc2O[C@@H]1CN(C)Cc1ccc(Oc2ccccc2)cc1	29.9*	0.2	25.9
CCN(C(=S)NCc1ccccc1)c1cccc2ccccc12	-3.7	3.2	2.7
COc1cccc(S(=O)(=O)N2CCCCN3[C@H](C2)[C@@H](c2ccc(-c4cccnc4)cc2)[C@@H]3CO)c1	-11.3	-0.7	-30.2
CCN(C[C@H]1N[C@@](CC)(C(=O)OC)[C@H]2C(=O)N(C)C(=O)[C@@H]12)S(=O)(=O)c1ccc(C(C)(C)C)cc1	4.0	.	-9.3
CC(C)NC(=O)N[C@H]1C=C[C@H](CC(=O)NCc2ccc(Oc3ccccc3)cc2)O[C@H]1CO	6.5	0.5	4.7
CC(C)CC#Cc1cnc2c(c1)C(=O)N([C@@H](C)CO)C[C@@H](C)[C@H](CN(C)C(=O)CCN1CCCCC1)O2	-4.5	0.0	-28.1
C[C@@H]1CCCCO[C@@H](CN(C)C(=O)c2ccccc2)[C@@H](C)CN([C@@H](C)CO)C(=O)c2cc(NC(=O)NC3CCCCC3)ccc2O1	-5.2	-0.1	34.4
C[C@@H]1CCCCO[C@H](CN(C)C(=O)NC2CCCCC2)[C@@H](C)CN([C@H](C)CO)C(=O)c2cc(NS(=O)(=O)c3ccccc3)ccc2O1	-3.3	-0.1	.
